These results are taken from ChEMBL document CHEMBL2321826, “Synthesis and antibacterial evaluation of rhodanine-based 5-aryloxy pyrazoles against selected methicillin resistant and quinolone-resistant Staphylococcus aureus (MRSA and QRSA)” (Eur J Med Chem, 2013).

Broadly, the MIC is the lowest concentration found to suppress growth.

In brackets after ≈: the same amount, converted by molar mass.

Holding throughout (assay type): functional
Experiment [1] deals with Staphylococcus aureus. The experiment can be described thus: Antibacterial activity against quinolone-resistant Staphylococcus aureus CCARM 3519 assessed as bacterial growth inhibition measured during 24 hrs incubation at 37 degC by two-fold serial dilution technique. The conditions noted are these: CCARM 3519, 24 h. Put shortly: (§1)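 Clinical isolates grown to mid-log phase in Mueller-Hinton broth, diluted 1000-fold, inoculated at 10⁵ CFU/mL in MHB in 96-well microtiter plates. Two-fold serial dilutions gave final concentrations of […]. Oxacillin and norfloxacin were the positive controls. Growth was read as absorbance at 650 nm. MIC is the lowest concentration giving complete growth inhibition.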

For experiment [2], the system named is Staphylococcus aureus. The experiment can be described thus: Antibacterial activity against quinolone-resistant Staphylococcus aureus CCARM 3505 assessed as bacterial growth inhibition measured during 24 hrs incubation at 37 degC by two-fold serial dilution technique. Conditions: CCARM 3505, 24 h. An outline of the steps:
as §1

The subject of experiment [3] is Staphylococcus aureus. The experiment can be described thus: Antibacterial activity against methicillin-resistant Staphylococcus aureus CCARM 3506 assessed as bacterial growth inhibition measured during 24 hrs incubation at 37 degC by two-fold serial dilution technique. Conditions: CCARM 3506, 24 h. An outline of the steps: as §1
The test system of experiment [4] is Staphylococcus aureus. The experiment can be described thus: Antibacterial activity against methicillin-resistant Staphylococcus aureus CCARM 3167 assessed as bacterial growth inhibition measured during 24 hrs incubation at 37 degC by two-fold serial dilution technique. The conditions noted are these: CCARM 3167, 24 h. An outline of the steps:
as §1

Turning to `CCC(C)[C@@H](C(=O)O)N1C(=O)/C(=C/c2c(C)nn(-c3ccccc3)c2Oc2ccccc2)SC1=S` (stereo partly specified), the MIC in the experiment with Staphylococcus aureus [1] was found to be 4 µg/mL (≈ 7.88 µM); in the experiment on Staphylococcus aureus [2], 8 µg/mL (≈ 15.8 µM); with Staphylococcus aureus [3], 4 µg/mL (≈ 7.88 µM); in the experiment with Staphylococcus aureus [4], 4 µg/mL (≈ 7.88 µM).
Take `Cc1ccccc1Oc1c(/C=C2\SC(=S)N([C@H](C(=O)O)C(C)C)C2=O)c(C)nn1-c1ccccc1`: the MIC with Staphylococcus aureus [1] turned out to be 8 µg/mL (≈ 15.8 µM); in the experiment with Staphylococcus aureus [2], 8 µg/mL (≈ 15.8 µM); with Staphylococcus aureus [3], 8 µg/mL (≈ 15.8 µM); with Staphylococcus aureus [4], 4 µg/mL (≈ 7.88 µM).
On to `Cc1nn(-c2ccccc2)c(Oc2ccccc2Cl)c1/C=C1\SC(=S)N(CC(=O)O)C1=O`, for which the MIC was found to be 16 µg/mL (≈ 32.9 µM) in the experiment with Staphylococcus aureus [1], 32 µg/mL (≈ 65.8 µM) in the experiment with Staphylococcus aureus [2], 16 µg/mL (≈ 32.9 µM) in the experiment on Staphylococcus aureus [3] and 16 µg/mL (≈ 32.9 µM) with Staphylococcus aureus [4].
As for `COc1ccc(Oc2c(/C=C3\SC(=S)N([C@H](C(=O)O)C(C)C)C3=O)c(C)nn2-c2ccccc2)cc1`, the MIC in the experiment with Staphylococcus aureus [1], in the experiment with Staphylococcus aureus [2], with Staphylococcus aureus [3] and in the experiment on Staphylococcus aureus [4] was 8 µg/mL (≈ 15.3 µM) throughout.
As to `CCC(C)[C@@H](C(=O)O)N1C(=O)/C(=C/c2c(C)nn(-c3ccccc3)c2Oc2ccc(OC)cc2)SC1=S` (stereo partly specified), the MIC in the experiment on Staphylococcus aureus [1], with Staphylococcus aureus [2], in the experiment with Staphylococcus aureus [3] and in the experiment on Staphylococcus aureus [4] was 4 µg/mL (≈ 7.44 µM) each time.
With `CCC(C)[C@@H](C(=O)O)N1C(=O)/C(=C/c2c(C)nn(-c3ccccc3)c2Oc2cccc(C(F)(F)F)c2)SC1=S` (stereo partly specified), the MIC in the experiment with Staphylococcus aureus [1] came to 8 µg/mL (≈ 13.9 µM); with Staphylococcus aureus [2], 8 µg/mL (≈ 13.9 µM); with Staphylococcus aureus [3], 8 µg/mL (≈ 13.9 µM); with Staphylococcus aureus [4], 4 µg/mL (≈ 6.95 µM).
Take `Cc1nn(-c2ccccc2)c(Oc2ccc(Br)cc2)c1/C=C1\SC(=S)N([C@H](C(=O)O)C(C)C)C1=O`: the MIC in the experiment on Staphylococcus aureus [1] worked out at 4 µg/mL (≈ 6.99 µM); in the experiment on Staphylococcus aureus [2], 4 µg/mL (≈ 6.99 µM); in the experiment with Staphylococcus aureus [3] it was 4 µg/mL (≈ 6.99 µM); in the experiment with Staphylococcus aureus [4] it was 2 µg/mL (≈ 3.49 µM).
Turning to `Cc1nn(-c2ccccc2)c(Cl)c1/C=C1\SC(=S)N(CC(=O)O)C1=O`, the MIC in the experiment with Staphylococcus aureus [1], in the experiment with Staphylococcus aureus [2], in the experiment with Staphylococcus aureus [3] and in the experiment with Staphylococcus aureus [4] was above 64 µg/mL throughout.
Regarding `CCC(C)[C@@H](C(=O)O)N1C(=O)/C(=C/c2c(C)nn(-c3ccccc3)c2Oc2ccc3ccccc3c2)SC1=S` (stereo partly specified), the MIC with Staphylococcus aureus [1], in the experiment on Staphylococcus aureus [2], in the experiment with Staphylococcus aureus [3] and with Staphylococcus aureus [4] was 2 µg/mL (≈ 3.59 µM) in each case.
For `CCC(C)[C@@H](C(=O)O)N1C(=O)/C(=C/c2c(C)nn(-c3ccccc3)c2Cl)SC1=S` (stereo partly specified), the MIC amounted to 32 µg/mL (≈ 71.1 µM) in the experiment on Staphylococcus aureus [1], 16 µg/mL (≈ 35.6 µM) with Staphylococcus aureus [2], 32 µg/mL (≈ 71.1 µM) with Staphylococcus aureus [3] and 16 µg/mL (≈ 35.6 µM) in the experiment with Staphylococcus aureus [4].
For `CCC(C)[C@@H](C(=O)O)N1C(=O)/C(=C/c2c(C)nn(-c3ccccc3)c2Oc2cccc(C)c2)SC1=S` (stereo partly specified), the minimum inhibitory concentration (MIC) in the experiment with Staphylococcus aureus [1] was determined as 2 µg/mL (≈ 3.83 µM); in the experiment with Staphylococcus aureus [2], 4 µg/mL (≈ 7.67 µM); in the experiment with Staphylococcus aureus [3] it was 4 µg/mL (≈ 7.67 µM); with Staphylococcus aureus [4] it was 2 µg/mL (≈ 3.83 µM).
For `CCC(C)[C@@H](C(=O)O)N1C(=O)/C(=C/c2c(C)nn(-c3ccccc3)c2Oc2ccc(Cl)cc2)SC1=S` (stereo partly specified), the MIC in the experiment on Staphylococcus aureus [1] turned out to be 4 µg/mL (≈ 7.38 µM); in the experiment with Staphylococcus aureus [2], 4 µg/mL (≈ 7.38 µM); with Staphylococcus aureus [3], 4 µg/mL (≈ 7.38 µM); in the experiment on Staphylococcus aureus [4], 2 µg/mL (≈ 3.69 µM).
Turning to `Cc1nn(-c2ccccc2)c(Oc2ccccc2)c1/C=C1\SC(=S)N(CC(=O)O)C1=O`, the minimum inhibitory concentration (MIC) with Staphylococcus aureus [1], in the experiment on Staphylococcus aureus [2], in the experiment on Staphylococcus aureus [3] and with Staphylococcus aureus [4] was above 64 µg/mL throughout.
With `Cc1nn(-c2ccccc2)c(Oc2ccccc2Cl)c1/C=C1\SC(=S)N([C@H](C(=O)O)C(C)C)C1=O`, the MIC with Staphylococcus aureus [1] came out at 4 µg/mL (≈ 7.57 µM); with Staphylococcus aureus [2] it was 8 µg/mL (≈ 15.1 µM); in the experiment on Staphylococcus aureus [3], 4 µg/mL (≈ 7.57 µM); in the experiment on Staphylococcus aureus [4] it was 4 µg/mL (≈ 7.57 µM).
`CCC(C)[C@@H](C(=O)O)N1C(=O)/C(=C/c2c(C)nn(-c3ccccc3)c2Oc2c(Cl)cccc2Cl)SC1=S` (stereo partly specified): the MIC in the experiment with Staphylococcus aureus [1] turned out to be 16 µg/mL (≈ 27.8 µM); in the experiment with Staphylococcus aureus [2], 16 µg/mL (≈ 27.8 µM); in the experiment with Staphylococcus aureus [3], 16 µg/mL (≈ 27.8 µM); with Staphylococcus aureus [4] it was 8 µg/mL (≈ 13.9 µM).
On to `Cc1nn(-c2ccccc2)c(Oc2ccccc2)c1/C=C1\SC(=S)N([C@H](C(=O)O)C(C)C)C1=O`, for which the MIC with Staphylococcus aureus [1], with Staphylococcus aureus [2], with Staphylococcus aureus [3] and with Staphylococcus aureus [4] was 16 µg/mL (≈ 32.4 µM) each time.
`Cc1nn(-c2ccccc2)c(Oc2c(Cl)cccc2Cl)c1/C=C1\SC(=S)N([C@H](C(=O)O)C(C)C)C1=O`: the MIC in the experiment on Staphylococcus aureus [1] is 16 µg/mL (≈ 28.4 µM); with Staphylococcus aureus [2], 8 µg/mL (≈ 14.2 µM); with Staphylococcus aureus [3], 16 µg/mL (≈ 28.4 µM); with Staphylococcus aureus [4] it was 8 µg/mL (≈ 14.2 µM).
Turning to `Cc1ccccc1Oc1c(/C=C2\SC(=S)N(CC(=O)O)C2=O)c(C)nn1-c1ccccc1`, the MIC was found to be 32 µg/mL (≈ 68.7 µM) in the experiment with Staphylococcus aureus [1], 32 µg/mL (≈ 68.7 µM) in the experiment on Staphylococcus aureus [2], 32 µg/mL (≈ 68.7 µM) in the experiment with Staphylococcus aureus [3] and 16 µg/mL (≈ 34.4 µM) with Staphylococcus aureus [4].
For `Cc1ccc(Oc2c(/C=C3\SC(=S)N([C@@H](CC(C)C)C(=O)O)C3=O)c(C)nn2-c2ccccc2)c(C)c1`, the MIC in the experiment on Staphylococcus aureus [1], in the experiment with Staphylococcus aureus [2], with Staphylococcus aureus [3] and in the experiment with Staphylococcus aureus [4] was 4 µg/mL (≈ 7.47 µM) throughout.
